Ecoli rRNA inh = inhibits bacterial ribosomal RNA function over humanized ribosomes | hit rate 1.6% among 350,000 | GFP signal change (wild-type ribosome), % (test concentration not listed) | E. coli WT GFP vs humanized-ribosome RFP mutants, fluorescence, 24 h; hits give low values; DMSO median 0, no signal -100;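 active means significant combined selectivity score with lowered wild-type GFP, culture density cut under 30%, mutant RFP and density less affected; inactive means any of these conditions unmet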
SUMO Mot1 rescue = blocks SUMOylation pathway, rescuing yeast Mot1-301 growth. S. cerevisiae Mot1-301 growth rescue, ATP luminescence, 38.5C; percent above DMSO median, 100 means doubled. growth rescue, % at 18.8 µM. hit rate 1% among 320,000. AID 2716;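 active means every valid replicate shows activation above 250% relative to neutral control wells; inactive means the rest, any valid replicate at or below 250%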;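 further: OY570 slx delta 5 strain wells were the positive control but not used for scaling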
Cneo AK release = causes C. neoformans cell lysis; adenylate kinase release luminescence, 4 h; normalised: neutral wells 0, clomiphene wells 100; lysis activity, % at 15 µM; hit rate 0.2% among 360,000; AID 651654;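 active means mean lysis activity across replicates of at least 80%, whatever share of replicates individually reach that level; inactive means mean lysis activity below 80%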
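Material: C. neoformans cells; Schedule: 4 h static compound exposure, 37 °C, read 1 h post-reagent; Measured by: adenylate kinase release luminescence; Read-out: signal increase indicating cell lysis; Controls: Clomiphene as positive lysis control.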
CR mimetic SO = caloric restriction mimetics inhibiting age-related superoxide in yeast | superoxide response (% of plate mean), % at 10 µM | hit rate 0.18% among 330,000 | S. cerevisiae aged cells, superoxide DHE fluorescence; hits give low values;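 active means superoxide response under a set limit, about three screen SD below normal, cut at about 65% in these data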;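 further: yeast aged for seven days with compound at 30 °C before DHE staining; 100% = average MFI of all compound-treated wells on the plate with controls excluded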
PglD inh = blocks C. jejuni PglD acetyltransferase activity | purified PglD enzyme, DTNB colorimetric CoA detection | hit rate 0.098% among 360,000 | inhibition, % at 12.5 µM; in the data active means inhibition above about 16%, passing the limit was not always enough
Yeast Mot1 SUMO = SUMO pathway inhibitors in yeast Mot1-301 growth; shares compounds with SUMO Mot1 rescue; S. cerevisiae Mot1-301 galactose growth, ATP luminescence, 24 h; -100 = growth of slx-deleted rescue strain; growth activity, percent, % at 42 µM; 2,300 tested, under 10 active;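 active means Signal drops as the depositor expects, and the fitted half-maximal dose is no more than ten times the top valid tested dose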;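 further: more negative values mean stronger growth rescue toward the control strain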
An asterisk follows results filed as active; / = no result shown; + = active, no number. This is a sample that favours compounds with a hit; in the whole collection about 2.2% have one here.

SMILES	Ecoli rRNA inh	SUMO Mot1 rescue	Cneo AK release	CR mimetic SO	PglD inh	Yeast Mot1 SUMO
COc1cccc(S(=O)(=O)N2CCCCN3[C@H](CO)[C@@H](c4ccc(C#CCC(C)C)cc4)[C@H]3C2)c1	-16	/	0	/	-1	/
COc1ccc(CCNC(=O)c2cccs2)cc1	-8	-6	-3	108	1	/
CC(C)NC(=O)N(C)C[C@@H]1Oc2ncccc2C(=O)N(C)C[C@H]1C	1	/	/	/	/	/
O=C(C[C@H]1CC[C@H](NS(=O)(=O)c2ccc(F)cc2)[C@H](CO)O1)NCc1ccc(Cl)c(Cl)c1	7	/	-2	/	13	/
CN1C(=O)c2cc(NC(=O)C3CC3)ccc2OC[C@@H]2O[C@H](CC(=O)NC3CCC3)CC[C@H]21	1	/	1	/	1	/
CC(C)C(=O)Nc1ccc(-c2nc3cccnc3o2)cc1	/	666*	-4	108	1	-1
COC(=O)C(CC(C)C)NC(=O)CNC(=O)c1ccccc1C (stereo not given)	/	+	1	96	8	0
COc1cccc(-c2cn(CC[C@H]3CC[C@@H](NC(=O)CC4CC4)[C@H](CO)O3)nn2)c1	-3	/	0	/	3	/
C[C@@H]1CN([C@@H](C)CO)C(=O)Cc2cc(NS(=O)(=O)c3ccccc3)ccc2O[C@H]1CN(C)Cc1ccc(C(F)(F)F)cc1	-2	/	1	/	3	/
O=C(CN1CCOCC1)N1CC(=O)N2[C@H](CO)[C@@H](c3ccc(/C=C/c4ccccc4)cc3)[C@@H]2C1	-1	/	/	/	/	/
Cc1ccc(SCC(=O)OCC(=O)NC2CCCCCCC2)cc1	0	-5	-2	111	-2	/
O=C(Nc1ccc(Cl)c(S(=O)(=O)N2CCOCC2)c1)c1ccc2c(c1)OCCO2	-35	-15	/	94	/	/
Cc1c(-c2c(C#N)c(N)nc3c2CCCCCC3)cnn1C	/	26	0	93	6	/
Cc1ccc(S(=O)(=O)N2CCOCC2)cc1NC(=O)COC(=O)CCC(=O)c1cccs1	/	522*	-3	83	2	1
C=CCSc1nnc2c(n1)[nH]c1c(C)cccc12	2	532*	8	112	1	-1
COc1ccc(NC(=O)Cn2c(=O)cnc3ccccc32)cc1S(=O)(=O)N1CCCCC1	6	428*	/	91	/	0
Cc1ccc2c(c1)N(CC(=O)NCC1CCCO1)C(=O)C(C)O2 (stereo not given)	/	522*	1	91	1	0
COc1cccc(OC)c1OCC(O)CN1CCN(c2ccccc2)CC1 (stereo not given)	/	+	-1	103	1	0
COc1ccc(C(=O)CC(=O)C(=O)Nc2ccc(C)c(C)c2)cc1	-1	538*	0	108	5	0
O=C(Nc1ccc2c(c1)[C@H]1C[C@H](CC(=O)N3CCCCC3)O[C@H](CO)[C@H]1O2)C1CCOCC1	1	/	-3	/	-5	/
CC(=O)N[C@H]1C=C[C@@H](CC(=O)NCC2CCCCC2)O[C@@H]1CO	3	/	7	/	-1	/
COc1cc(C(C)=O)ccc1OCc1cn(CC(=O)c2ccc(O)cc2)nn1	1	/	11	/	-1	/
O=C1CCCC2=C1C(c1ccncc1)c1c(nc(SCc3ccccc3Cl)[nH]c1=O)N2 (stereo not given)	/	682*	2	105	4	0
CCn1cc(C(=O)N2CCN(c3ccc(OC)cc3)CC2)c(=O)c2cc(S(=O)(=O)N3CCOCC3)ccc21	3	798*	-1	104	0	-1
COc1cc2c(cc1OC)C(c1ccc(SC)cc1)CC(=O)N2 (stereo not given)	-4	666*	-1	89	-2	-1
Cc1ccc(Cn2c(NCCc3ccccc3)nc3c2c(=O)n(C)c(=O)n3C)cc1	/	970*	2	95	4	1
O=C(c1cc(-c2ccc(Cl)c(Cl)c2)on1)N1CCN(c2ccccc2)CC1	/	+	/	121	/	0
COc1ccc(CN(C)C[C@H]2Oc3c(NC(=O)Nc4cccc5ccccc45)cccc3C(=O)N([C@H](C)CO)C[C@H]2C)cc1	-4	/	2	/	2	/
